Data from ChEMBL document CHEMBL5678815 (Clin Cancer Res, 2017).
Activity calls are given as the source filed them. The rule behind the calls is not given here.

How the values were obtained:
[1] = In vivo inhibition of BCR signaling in female […] mouse assessed as B-cell function at 25 mg/kg, po administered for 24 hrs and measured after stimulation with anti-IgM for 18 h by flow cytometry analysis relative to control; type: functional, Splenocyte; set-up: scale not given: the % may be the effect or the level left
Outline: (§1)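 Female C57BL/6 mice (5/group) received vehicle or 25 mg/kg drug by oral gavage at time zero, with spleens taken at time points from 3 to 24 h. Splenocytes were stimulated ex vivo with goat anti-mouse IgM at 10μg/mL for 18 h at 37°C in 5% CO2, then Fc-blocked and stained for CD19 plus CD69, CD86 or phospho-S6(S235/236), with 7-AAD to exclude dead cells. Read-out was flow cytometry on >5,000 gated CD19+ cells, compared with vehicle.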

[2] = target: Casein kinase II subunit alpha (Homo sapiens) (UniProt P68400); experiment: Inhibition of human CSNK2A1 assessed as remaining activity at 1 uM by ATP-competition binding assay relative to control
Outline: (§2)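 KINOMEscan ATP-site-dependent competition binding panel of 395 human kinases, with compound tested at 1 μM. Binding is reported as remaining signal relative to control.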

[3] = target: AP2-associated protein kinase 1 (Homo sapiens) (UniProt Q2M2I8); experiment: Inhibition of human AAK1 assessed as remaining activity at 1 uM by ATP-competition binding assay relative to control; outline: as §2
[4] = target: Tyrosine-protein kinase Lck (Homo sapiens) (UniProt P06239); experiment: Inhibition of human LCK assessed as remaining activity at 1 uM by ATP-competition binding assay relative to control
Outline: (§3)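 Single-point profiling at 1μM in an ATP-site-dependent competition binding assay across a panel of 395 human kinases, including mutant forms. The read-out is kinase binding signal in the presence of test agent, expressed as inhibition relative to the control signal. This screen assessed noncovalent binding interactions.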

[5] = target: Serine/threonine-protein kinase N1 (Homo sapiens) (UniProt Q16512); experiment: Inhibition of human PKN1 assessed as remaining activity at 1 uM by ATP-competition binding assay relative to control
Outline: (§4)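 Single-concentration (1 μM) screen in an ATP-site-dependent competition binding assay (KINOMEscan, outsourced) covering 395 human kinases, mutants included. Non-covalent binding was read as the remaining signal relative to the control signal.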

[6] = target: Cyclin-dependent kinase 15 (Homo sapiens) (UniProt Q96Q40); experiment: Inhibition of human PFTAIRE2 assessed as remaining activity at 1 uM by ATP-competition binding assay relative to control; outline: as §3
[7] = tested on: Serine/threonine-protein kinase B-raf (Homo sapiens), P15056 [V600E]; experiment: Inhibition of human BRAF V600E mutant assessed as remaining activity at 1 uM by ATP-competition binding assay relative to control; outline: as §2
[8] = target: Hepatocyte growth factor receptor (Homo sapiens) (UniProt P08581); experiment: Inhibition of human MET assessed as remaining activity at 1 uM by ATP-competition binding assay relative to control; outline: as §3
[9] = tested on: Splenocyte; experiment: In vivo inhibition of BCR signaling in female […] mouse assessed as change in CD86 expression at 25 mg/kg, po administered and measured after stimulation with anti-IgM for 18 h by flow cytometry analysis; type: functional, organism-based; outline: as §1
[10] = target: Ribosomal protein S6 kinase alpha-5 (Homo sapiens) (UniProt O75582); experiment: Inhibition of human RPS6KA5 assessed as remaining activity at 1 uM by ATP-competition binding assay relative to control; outline: as §4
[11] = target: Protein-tyrosine kinase 6 (Homo sapiens) (UniProt Q13882); experiment: Inhibition of human BRK assessed as remaining activity at 1 uM by ATP-competition binding assay relative to control; outline: as §2
[12] = target: Mitogen-activated protein kinase 6 (Homo sapiens) (UniProt Q16659); experiment: Inhibition of human ERK3 assessed as remaining activity at 1 uM by ATP-competition binding assay relative to control; outline: as §3
[13] = tested on: Splenocyte; experiment: In vivo inhibition of BCR signaling in female […] mouse assessed as change in phospho-S6 expression at 25 mg/kg, po administered and measured after stimulation with anti-IgM for 18 h by flow cytometry analysis; type: functional, organism-based; outline: as §1
[14] = target: Serine/threonine-protein kinase PAK 3 (Homo sapiens) (UniProt O75914); experiment: Inhibition of human PAK3 assessed as remaining activity at 1 uM by ATP-competition binding assay relative to control; outline: as §3
[15] = target: Serine/threonine-protein kinase pim-1 (Homo sapiens) (UniProt P11309); experiment: Inhibition of human PIM1 assessed as remaining activity at 1 uM by ATP-competition binding assay relative to control; outline: as §3
[16] = target: 3-phosphoinositide-dependent protein kinase 1 (Homo sapiens) (UniProt O15530); experiment: Inhibition of human PDPK1 assessed as remaining activity at 1 uM by ATP-competition binding assay relative to control; outline: as §3
[17] = target: Serine/threonine-protein kinase/endoribonuclease IRE1 (Homo sapiens) (UniProt O75460); experiment: Inhibition of human ERN1 assessed as remaining activity at 1 uM by ATP-competition binding assay relative to control; outline: as §3
[18] = tested on: Epidermal growth factor receptor (Homo sapiens), P00533 [UNDEFINED MUTATION]; experiment: Inhibition of human EGFR E746-A750del mutant assessed as remaining activity at 1 uM by ATP-competition binding assay relative to control
Outline: (§5)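 KINOMEscan ATP-site-dependent competition binding assay across a 395-kinase human panel including mutants; compound tested at 1μM; binding expressed relative to control signal.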

[19] = target: RAC-alpha serine/threonine-protein kinase (Homo sapiens) (UniProt P31749); experiment: Inhibition of human AKT1 assessed as remaining activity at 1 uM by ATP-competition binding assay relative to control; outline: as §2
[20] = tested on: Epidermal growth factor receptor (Homo sapiens), P00533 [L858R,T790M]; experiment: Inhibition of human EGFR L858R/T790M mutant assessed as remaining activity at 1 uM by ATP-competition binding assay relative to control; outline: as §5
[21] = target: Dual specificity tyrosine-phosphorylation-regulated kinase 1B (Homo sapiens) (UniProt Q9Y463); experiment: Inhibition of human DYRK1B assessed as remaining activity at 1 uM by ATP-competition binding assay relative to control; outline: as §2
[22] = target: Tyrosine-protein kinase JAK2 (Homo sapiens) (UniProt O60674); experiment: Inhibition of human JAK2 JH1 domain assessed as remaining activity at 1 uM by ATP-competition binding assay relative to control
Outline: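 Compound at 1μM was screened in an ATP-site-dependent competition binding assay (KINOMEscan) against a 395-kinase human panel. Signal was expressed relative to control.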

[23] = target: cGMP-dependent protein kinase 2 (Homo sapiens) (UniProt Q13237); experiment: Inhibition of human PRKG2 assessed as remaining activity at 1 uM by ATP-competition binding assay relative to control; outline: as §4
[24] = target: Serine/threonine-protein kinase N2 (Homo sapiens) (UniProt Q16513); experiment: Inhibition of human PKN2 assessed as remaining activity at 1 uM by ATP-competition binding assay relative to control; outline: as §4
[25] = tested on: Epidermal growth factor receptor (Homo sapiens), P00533 [UNDEFINED MUTATION]; experiment: Inhibition of human EGFR L747-E749del/A750P mutant assessed as remaining activity at 1 uM by ATP-competition binding assay relative to control; outline: as §5
[26] = target: Tyrosine-protein kinase HCK (Homo sapiens) (UniProt P08631); experiment: Inhibition of human HCK assessed as remaining activity at 1 uM by ATP-competition binding assay relative to control; outline: as §3

Q: For `CC#CC(=O)N1CCC[C@H]1c1nc(-c2ccc(C(=O)Nc3ccccn3)cc2)c2c(N)nccn12` [ACALABRUTINIB], which Activity [1] is on record?
A: ~70%

Q: And the Activity [2]?
A: 54%

Q: And the Activity [3]?
A: 86%

Q: And the Activity [4]?
A: 90%

Q: And the Activity [5]?
A: 94%

Q: And the Activity [6]?
A: 76%

Q: What about the Activity [7] of the same compound?
A: 44%

Q: What about the Activity [8] of the same compound?
A: 91%

Q: What about the Activity [9] of the same compound?
A: Active

Q: And the Activity [10]?
A: 84%

Q: What about the Activity [11] of the same compound?
A: 79%

Q: What about the Activity [12] of the same compound?
A: 94%

Q: And the Activity [13]?
A: Active

Q: What about the Activity [14] of the same compound?
A: 73%

Q: What about the Activity [15] of the same compound?
A: 84%

Q: And the Activity [16]?
A: 67%

Q: And the Activity [17]?
A: 85%

Q: What about the Activity [18] of the same compound?
A: 85%

Q: What about the Activity [19] of the same compound?
A: 93%

Q: And the Activity [20]?
A: 94%

Q: What about the Activity [21] of the same compound?
A: 93%

Q: And the Activity [22]?
A: 81%

Q: And the Activity [23]?
A: 95%

Q: What about the Activity [24] of the same compound?
A: 86%

Q: And the Activity [25]?
A: 87%

Q: And the Activity [26]?
A: 62%
